# High-throughput results from PubChem BioAssay.
# TAAR1 antag: human TAAR1 antagonists, primary screen, Fluo-8 calcium fluorescence, CHO RD-HGA16 cells | Trace amine-associated receptor 1 (Homo sapiens), Q96RJ0 | antagonist | inhibition, % at 3 µM | 1.5% of 360,000 active;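 active = inhibition above a per-plate cutoff, the mean inhibition of test compounds on that plate plus 3 SD, cut at about 49% in these data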;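 also: 0% = DMSO plus EC80 beta-PEA response and 100% = DMSO alone without agonist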
# Target sequence (Q96RJ0 whole entry, looked up): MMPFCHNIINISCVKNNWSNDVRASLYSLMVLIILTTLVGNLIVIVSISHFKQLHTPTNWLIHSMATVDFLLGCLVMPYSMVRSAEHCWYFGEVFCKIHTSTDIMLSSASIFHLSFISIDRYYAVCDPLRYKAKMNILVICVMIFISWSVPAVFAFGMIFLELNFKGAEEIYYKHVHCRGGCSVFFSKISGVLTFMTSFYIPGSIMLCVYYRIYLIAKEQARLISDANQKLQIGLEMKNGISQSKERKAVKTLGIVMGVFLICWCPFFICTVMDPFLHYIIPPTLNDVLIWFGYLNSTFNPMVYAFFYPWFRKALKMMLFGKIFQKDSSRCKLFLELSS
#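 Assay system: CHO-derived RD-HGA16 cells stably expressing human TAAR1 plus Gα16. Timing: 140 s kinetic read after compound, 140 s after agonist. Technique: kinetic Fluo-8 calcium fluorescence measurement. Measure: % inhibition of agonist calcium response.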
# OX1R antag-1: OX1R (HCRTR1) antagonists, primary screen, fluorescence, CHO/OX1R cells, Fluo-8 calcium, orexin A; Fluo-8 calcium fluorescence; inhibition, % at 5 µM; 0.43% of 330,000 active; Orexin/Hypocretin receptor type 1 (Homo sapiens), O43613; AID 434989, 2010;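 active = inhibition above its plate's threshold, mean inhibition of all tested compounds on the plate plus 3 SD, cut at about 37% in these data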;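 also: 0% = orexin A challenge wells and 100% = SB-334867-A antagonist wells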
# GPR7 antag: GPR7 receptor antagonists, primary screen, cell-based, fluorescence, single concentration | Neuropeptides B/W receptor type 1 (Homo sapiens), P48145 | GPR7-expressing cells, fluorescence antagonist assay | inhibition, % at 4.4 µM | 1.1% of 290,000 active; in the data active = inhibition above about 16%, passing the limit was not always enough;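 also: cells stimulated with the agonist NPW; 0% = agonist with vehicle and 100% = vehicle without agonist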
# Target sequence (P48145 whole entry, looked up): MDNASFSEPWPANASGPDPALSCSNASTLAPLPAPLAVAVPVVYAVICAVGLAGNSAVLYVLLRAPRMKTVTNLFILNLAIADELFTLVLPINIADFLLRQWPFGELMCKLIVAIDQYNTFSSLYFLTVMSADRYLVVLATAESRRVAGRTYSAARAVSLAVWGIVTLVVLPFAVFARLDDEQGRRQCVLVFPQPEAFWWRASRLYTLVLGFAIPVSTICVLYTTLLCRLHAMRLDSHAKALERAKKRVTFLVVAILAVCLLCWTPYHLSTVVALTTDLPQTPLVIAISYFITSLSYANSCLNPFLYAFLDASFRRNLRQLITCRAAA
# OX1R antag-2: antagonists of human orexin 1 receptor (OX1R) | Orexin/Hypocretin receptor type 1 (Homo sapiens), O43613 | OX1R-expressing cells, FRET antagonist read-out | inhibition, % at 6.6 µM | 1.8% of 330,000 active; in the data active = inhibition mostly above about 38%, no sharp cut-off; inactive = mostly below about 40%;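 also: 0% = agonist challenge alone and 100% = reference antagonist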
# CHO parental Ca: ATP-evoked calcium signal inhibitors, parental CHO, primary screen, counter-screen for OX1R antagonist project, cell-based, fluorescence, Fluo-8 calcium dye; parental CHO-K1, ATP-induced calcium, Fluo-8 fluorescence; inhibition, % at 5.6 µM; 0.63% of 330,000 active;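 active = inhibition above that plate's mean sample inhibition plus 3 SD, cut at about 26% in these data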;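 also: 0% = ATP-challenged DMSO wells and 100% = DMSO wells without ATP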
#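 Test system: untransfected parental CHO cell line. Compound: one dose, 5.6 µM nominal. Detection: intracellular calcium via Fluo-8 no-wash fluorescent dye. Measure: % inhibition. Benchmarks: ATP-challenged DMSO wells low, unchallenged DMSO wells high.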
# TAAR1 agonist: human TAAR1 agonists, primary screen, Fluo-8 calcium fluorescence, CHO RD-HGA16 cells; Trace amine-associated receptor 1 (Homo sapiens), Q96RJ0; AID 624467, 2012; vehicle wells 0%, saturating PEA agonist 100%; 0.99% of 360,000 active; activation, % at 3 µM;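 active = activation above the mean activation of all test compounds in the run plus 3 SD, cut at about 38% in these data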
#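 System: CHO-derived RD-HGA16 cells with stable Gα16 and human TAAR1. Times: 17-24 h plating, Fluo-8 75 min 37 °C, 30 min RT. Measured by: calcium-sensitive Fluo-8 signal, excitation 470-495, emission 515-575 nm. Read-out basis: % activation relative to PEA EC100 response. Control set: DMSO and PEA EC100. Repeats: no replicates (n 1).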
# OX1R HTRF conf: OX1R (HCRTR1) antagonists, confirmation, cell-based, HTRF. OX1R-expressing cells, HTRF antagonist assay. AID 492964, 2010. 49% of 1,800 active. shares compounds with OX1R antag-2. inhibition, % at 6.6 µM; in the data active = inhibition above about 55%;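 also: CHO cells expressing OX1R stimulated with orexin A at about EC80; 0% = agonist challenge alone and 100% = reference antagonist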
# CHO-K1 HTRF cnt: signal inhibition in parental CHO-K1 cells, counter-screen for OX1R antagonist project, cell-based, HTRF; shares compounds with OX1R antag-2; 48% of 1,800 active; HTRF counterscreen; inhibition, % at 6.6 µM; in the data active = inhibition above about 17%;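 also: 0% = agonist challenge with vehicle and 100% = vehicle alone without agonist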
# * marks the source's active call; other numbers are inactive results; / = no result given. Shown are actives, neighbours in structure and some others; about 4.6% of the full set was active somewhere.
SMILES,TAAR1 antag,OX1R antag-1,GPR7 antag,OX1R antag-2,CHO parental Ca,TAAR1 agonist,OX1R HTRF conf,CHO-K1 HTRF cnt
CC(=O)Oc1c(-c2ccc(Br)o2)oc2ccccc2c1=O,4.0,23.9,9.2,83.2*,-1.4,0.5,84.3*,3.1
Cc1nc(S/C(C(=O)O)=C2/C(=O)Nc3ccccc32)n[nH]1,-9.2,-6.5,-11.2,78.0*,-2.4,4.2,42.0,46.1*
O=C(O)c1cccc(NC2=C(N3CCOCC3)C(=O)c3ccccc3C2=O)c1,2.6,11.6,-17.5,23.6,2.8,0.5,/,/
Nn1c(-c2cccc([N+](=O)[O-])c2)nc2ccccc2c1=O,3.9,-19.4,4.5,16.1,-8.9,-1.0,/,/
CC(Oc1ccc(Cl)cc1Cl)C(=O)Nc1ccc(O)cc1 (centres undefined),-11.9,-13.4,-15.4,6.3,-11.6,7.5,/,/
COc1ccc(N(C)C(=O)CCS(=O)(=O)c2cccc3nonc23)cc1,-10.6,-30.2,2.8,116.6*,-13.9,8.3,46.2,48.7*
COc1cc(C(=O)OCc2ccc(C)cc2)cc(NC(=O)c2cccs2)c1OC,-8.3,-18.9,-4.8,4.2,-19.2,2.9,/,/
CCOC(=O)C1CCN(C(=O)C2CCN(C(=O)c3ccc([N+](=O)[O-])cc3)CC2)CC1,/,-8.8,15.5,81.2*,-7.1,/,33.8,26.5*
Cc1cc(C)c(S(=O)(=O)C(C)C)c(=O)[nH]1,11.2,-10.2,-17.6,17.6,-2.0,-0.6,/,/
O=c1[nH]c2ccc(Cl)cc2c(-c2ccccc2)c1[N+](=O)[O-],5.2,16.5,5.1,80.8*,-14.6,1.0,75.0*,5.6
Cc1ccc(SC2=C[C@@]3(O)CC[C@@H](O)[C@@](Sc4ccc(C)cc4)(C2=O)[C@H]3O)cc1,-11.7,/,/,/,/,-0.5,/,/
CC(=O)c1nnn(-c2ccc([N+](=O)[O-])cc2C)c1C,2.1,-16.2,7.4,162.0*,-16.2,2.8,27.4,40.1*
COCCCNC(=O)c1c(N)n(-c2ccc3c(c2)OCO3)c2nc3ccccc3nc12,34.7,-5.7,-11.5,104.2*,-14.9,20.8,28.7,0.6
O=C(N=Nc1c(O)[nH]c2ccccc12)c1ccco1,-0.3,-9.6,-7.2,113.0*,-1.2,8.7,99.0*,54.5*
O=C(O)c1ccc(Cn2nnc3sc4c(c3c2=O)CCCC4)cc1,9.5,-19.0,-4.7,23.1,-20.9,1.6,/,/
COc1ccc(-c2nn3c(-c4ccccc4)nnc3s2)cc1,9.4,19.6,-8.2,87.0*,-7.3,1.0,88.1*,13.2
Cc1ccc(NC(=O)COc2ccccc2)cc1S(=O)(=O)N1CCCCC1,12.4,/,/,/,/,3.6,/,/
O=C(CSc1ccc(-c2cccs2)nn1)c1cccs1,6.0,20.5,-2.2,111.3*,-19.8,2.0,95.3*,6.3
CCn1c(SCC(=O)Nc2cc(S(=O)(=O)N3CCOCC3)ccc2OC)nnc1-c1ccncc1,1.6,-10.7,-8.8,-0.1,2.4,-1.0,/,/
O=C(O)c1ccc(NC2=C(n3nnc4ccccc43)C(=O)c3ccccc3C2=O)cc1,-7.6,-13.2,-15.6,173.5*,5.9,1.8,53.2,55.9*
COc1ccc(OC)c2sc(N3CCc4ccccc4C3)nc12,-10.6,-23.4,-16.5,31.4,-30.4,-2.8,/,/
CN1CN=C(NS(=O)(=O)c2ccc([N+](=O)[O-])cc2)NC1,-20.9,-9.7,-8.6,82.8*,-1.8,6.1,32.2,29.7*
COCCN(Cc1cn[nH]c1-c1ccc2cc(OC)ccc2c1)C(C)C,-13.4,/,15.3,/,/,2.0,/,/
Cc1nc(NC(=O)c2ccccc2)sc1-c1csc(N)n1,9.8,29.6,0.8,95.6*,-17.1,19.1,92.0*,14.8
CC(C)Cn1[nH]c2c3c(ccc2c1=O)C(=O)c1ccccc1C3=O,/,-22.8,-0.9,135.2*,-24.8,/,36.6,33.3*
SMILES,TAAR1 antag,OX1R antag-1,GPR7 antag,OX1R antag-2,CHO parental Ca,TAAR1 agonist,OX1R HTRF conf,CHO-K1 HTRF cnt
Cc1ccc(S(=O)(=O)N(C)C)cc1NC(=O)c1cccs1,-22.3,-10.5,-9.1,7.3,-8.2,2.3,/,/
Cc1c(-n2c(O)c(C3=c4ccccc4=NC3=O)sc2=O)c(=O)n(-c2ccccc2)n1C,6.5,-12.7,-8.2,15.2,-6.5,13.2,/,/
CCOc1ccc(NS(=O)(=O)c2ccc(C(=O)N3CCC3)cc2)cc1,-22.6,-4.3,-11.7,22.9,-1.4,8.5,/,/
CCN(CC)C1CC(=O)N(c2ccc(Br)cc2)C1=O (centres undefined),-2.6,-1.9,-3.0,-4.6,-7.1,-0.7,/,/
CCN1C(=O)/C(=C2/C=Cc3cc(C)ccc3N2CC)N(C)C1=S,-9.1,-14.0,4.4,134.2*,-10.9,1.3,53.9,78.8*
C#CCN(C[C@H]1[C@H](OC(=O)NCC2CCCCC2)[C@H](OC(=O)NCC2CCCCC2)C[C@@H](C(=O)OC)[C@H]1C(=O)OC)S(=O)(=O)c1ccc(C)cc1,-7.0,/,/,/,/,29.6,/,/
COc1ccc([C@@H]2CC=C(C(=O)O)[C@H](c3ccccc3)N2S(=O)(=O)c2ccccc2C)cc1,3.2,-28.6,/,77.5*,-24.6,7.1,55.2*,-2.7
COc1ccccc1CNC(=O)CCS(=O)(=O)c1cccc2nonc12,-2.5,-31.4,-3.0,82.6*,-8.5,7.0,30.8,31.7*
Cc1nc([N+](=O)[O-])cn1CC(=O)c1ccccc1,-12.6,-6.1,-19.2,21.2,2.3,0.9,/,/
N#C/C(=N\Nc1ccc([N+](=O)[O-])cc1)C(N)=S,-29.7,17.2,4.2,89.8*,8.3,5.1,64.2*,50.9*
CCc1nc2c(OCc3ccccc3C)cccn2c1N(C)C(=O)c1ccc(C)cc1,-18.9,/,/,/,/,19.1,/,/
CC(=O)Oc1ccc(-n2c(=O)c3ccccc3c3ccccc3c2=O)cc1,-13.9,0.1,2.5,2.3,-3.9,-1.0,/,/
CCOC(=O)c1ccc(Nc2nc(-c3cccnc3)nc3ccccc23)cc1,55.6*,-7.7,-12.8,78.3*,-9.4,12.4,21.0,7.5
